Measured values published in ChEMBL document CHEMBL1147057, “Virstatin inhibits dimerization of the transcriptional activator ToxT” (Proc Natl Acad Sci U S A, 2007).
Activity calls are given as the source filed them. The calls are words filed in the database; no cut-off is given here.

Tests used:
[1] = biological target: T1, TCP pilus virulence regulatory protein (Vibrio cholerae serotype O1 (strain ATCC 39541 / Classical Ogawa 395 /O395)) (UniProt A5F384); experiment: Inhibition of Vibrio cholerae wild type ToxT N-terminal domain dimerization expressed in Escherichia coli assessed as beta-galatosidase reporter gene expression at 20 uM by bacterial two-hybrid system
T1 sequence (whole entry): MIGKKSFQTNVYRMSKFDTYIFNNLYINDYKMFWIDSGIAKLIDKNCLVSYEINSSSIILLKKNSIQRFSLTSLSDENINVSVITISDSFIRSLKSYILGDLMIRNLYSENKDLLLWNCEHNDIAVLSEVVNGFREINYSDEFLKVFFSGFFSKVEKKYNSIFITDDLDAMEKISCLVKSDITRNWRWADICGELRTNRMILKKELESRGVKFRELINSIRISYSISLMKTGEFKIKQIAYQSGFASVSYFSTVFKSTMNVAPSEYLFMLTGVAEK
Method in brief: (§1)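 Bacterial two-hybrid: identical toxT N-terminal segments fused to Zif (pACTrAp-Zif) and ω (pBRGpω) and co-transformed into E. coli KDZif1ZΔtolC. Cultures grown overnight with or without 10 μM IPTG and virstatin (10–50 μM), then subcultured into the same conditions. lacZ reporter activity measured by β-galactosidase assay in triplicate; a representative experiment is reported.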

[2] = biological target: T1, TCP pilus virulence regulatory protein (Vibrio cholerae serotype O1 (strain ATCC 39541 / Classical Ogawa 395 /O395)); experiment: Inhibition of ToxT-mediated transcriptional activation of ctxAB promoter in Vibrio cholerae O395deltalacZ assessed as beta-galactosidase expression at 100 uM relative to control; parameters: scale not given: the % may be the effect or the level left
[3] = biological target: T1, TCP pilus virulence regulatory protein (Vibrio cholerae serotype O1 (strain ATCC 39541 / Classical Ogawa 395 /O395)); experiment: Inhibition of maltose binding protein-fused Vibrio cholerae ToxT monomer by gel filtration method
[4] = biological target: T1, TCP pilus virulence regulatory protein (Vibrio cholerae serotype O1 (strain ATCC 39541 / Classical Ogawa 395 /O395)); experiment: Inhibition of ToxT-mediated transcriptional activation of acfD promoter in Vibrio cholerae O395deltalacZ assessed as beta-galactosidase expression at 100 uM relative to control; parameters: scale not given: the % may be the effect or the level left
[5] = biological target: T1, TCP pilus virulence regulatory protein (Vibrio cholerae serotype O1 (strain ATCC 39541 / Classical Ogawa 395 /O395)); experiment: Inhibition of ToxT-mediated transcriptional activation of tcpA promoter in Vibrio cholerae O395deltalacZ assessed as beta-galactosidase expression at 100 uM relative to control; parameters: scale not given: the % may be the effect or the level left
[6] = biological target: T1, TCP pilus virulence regulatory protein (Vibrio cholerae serotype O1 (strain ATCC 39541 / Classical Ogawa 395 /O395)); experiment: Inhibition of Vibrio cholerae wild type ToxT N-terminal domain dimerization expressed in Escherichia coli assessed as beta-galatosidase reporter gene expression at 35 uM by bacterial two-hybrid system; method in brief: as §1
[7] = biological target: T1, TCP pilus virulence regulatory protein (Vibrio cholerae serotype O1 (strain ATCC 39541 / Classical Ogawa 395 /O395)); experiment: Inhibition of ToxT-mediated transcriptional activation of tagA promoter in Vibrio cholerae O395deltalacZ assessed as beta-galactosidase expression at 100 uM relative to control; parameters: scale not given: the % may be the effect or the level left
[8] = biological target: T1, TCP pilus virulence regulatory protein (Vibrio cholerae serotype O1 (strain ATCC 39541 / Classical Ogawa 395 /O395)); experiment: Inhibition of Vibrio cholerae wild type ToxT N-terminal domain dimerization expressed in Escherichia coli assessed as beta-galatosidase reporter gene expression at 50 uM by bacterial two-hybrid system; method in brief: as §1
[9] = biological target: T1, TCP pilus virulence regulatory protein (Vibrio cholerae serotype O1 (strain ATCC 39541 / Classical Ogawa 395 /O395)); experiment: Inhibition of ToxT-mediated transcriptional activation of tcpI promoter in Vibrio cholerae O395deltalacZ assessed as beta-galactosidase expression at 100 uM relative to control; parameters: scale not given: the % may be the effect or the level left
Vibrio cholerae [10] = experiment: Inhibition of maltose binding protein-fused Vibrio cholerae ToxT L113P mutant monomer by gel filtration method
[11] = biological target: T1, TCP pilus virulence regulatory protein (Vibrio cholerae serotype O1 (strain ATCC 39541 / Classical Ogawa 395 /O395)); experiment: Inhibition of ToxT-mediated transcriptional activation of aldA promoter in Vibrio cholerae O395deltalacZ assessed as beta-galactosidase expression at 100 uM relative to control; parameters: scale not given: the % may be the effect or the level left
Vibrio cholerae [12] = experiment: Inhibition of Vibrio cholerae ToxT L113P mutant N-terminal domain dimerization expressed in Escherichia coli assessed as beta-galatosidase reporter gene expression at 10 uM by bacterial two-hybrid system; method in brief: as §1
[13] = biological target: T1, TCP pilus virulence regulatory protein (Vibrio cholerae serotype O1 (strain ATCC 39541 / Classical Ogawa 395 /O395)); experiment: Inhibition of Vibrio cholerae wild type ToxT-mediated transcription of ctx promoter at 50 uM
[14] = biological target: T1, TCP pilus virulence regulatory protein (Vibrio cholerae serotype O1 (strain ATCC 39541 / Classical Ogawa 395 /O395)); experiment: Inhibition of Vibrio cholerae wild type ToxT N-terminal domain dimerization expressed in Escherichia coli assessed as beta-galatosidase reporter gene expression at 10 uM by bacterial two-hybrid system; method in brief: as §1
[15] = biological target: T1, TCP pilus virulence regulatory protein (Vibrio cholerae serotype O1 (strain ATCC 39541 / Classical Ogawa 395 /O395)); experiment: Inhibition of ToxT-mediated transcriptional activation of acfA promoter in Vibrio cholerae O395deltalacZ assessed as beta-galactosidase expression at 100 uM relative to control; parameters: scale not given: the % may be the effect or the level left

O=C(O)CCCN1C(=O)c2cccc3cccc(c23)C1=O
Activity [1]: Active
Activity [2]: 3%
Activity [3]: Active
Activity [4]: 3%
Activity [5]: 3%
Activity [6]: Active
Activity [7]: 3%
Activity [8]: Active
Activity [9]: 15%
Activity (Vibrio cholerae [10]): inactive
Activity [11]: 15%
Activity (Vibrio cholerae [12]): inactive
Activity [13]: Active
Activity [14]: Active
Activity [15]: 15%

O=C(O)CN1C(=O)c2cccc3cccc(c23)C1=O
Activity [13]: Active

O=C(O)CCN1C(=O)c2cccc3cccc(c23)C1=O
Activity [13]: Active

O=C(O)C1CCCC(N2C(=O)c3cccc4cccc(c34)C2=O)C1 (centres undefined)
Activity [13]: Active

COC(=O)CCCN1C(=O)c2cccc3cccc(c23)C1=O
Activity [13]: Active
